Test results from ChEMBL document CHEMBL5058577, “EUbOPEN Chemogenomics Library 2 (Multiplex)” (2022).

Tested on: U2OS
Experiment: Multiplex assay against U2OS
Type: toxicity, cell-based
Conditions: human
In short: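 Live cells carried four stains from seeding: Hoechst33342, BioTracker Green Microtubule Cytoskeleton Dye, MitoTracker Red and Annexin V Alexa Fluor 680. They were imaged on a CQ1 microscope at 37°C and 5% CO2 after compound addition. Using CellPathfinder machine-learning gating, cells were split into Hoechst high-intensity objects or normal cells, normal cells into healthy, pyknosed or fragmented nuclei, and pyknosed cells into mitotic or apoptotic; tubulin, mitochondrial-mass and membrane-permeability phenotypes are per cents of healthy-nucleus cells.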

[1] = 12 h, 1 µM, compound concentration 1 uM, replicate 1
[2] = 12 h, 1 µM, compound concentration 1 uM, replicate 2
[3] = 12 h, 10 µM, compound concentration 10 uM, replicate 1
[4] = 12 h, 10 µM, compound concentration 10 uM, replicate 2
[5] = 24 h, 1 µM, compound concentration 1 uM, replicate 1
[6] = 24 h, 1 µM, compound concentration 1 uM, replicate 2
[7] = 24 h, 10 µM, compound concentration 10 uM, replicate 1
[8] = 24 h, 10 µM, compound concentration 10 uM, replicate 2
[9] = 48 h, 1 µM, compound concentration 1 uM, replicate 1
[10] = 48 h, 1 µM, compound concentration 1 uM, replicate 2
[11] = 48 h, 10 µM, compound concentration 10 uM, replicate 1
[12] = 48 h, 10 µM, compound concentration 10 uM, replicate 2

## Cc1c(Cc2ccc3ccccc3n2)c2cc(F)ccc2n1CC(=O)O [TIMAPIPRANT]
[1]
  Population Apoptotic (%): 84%
  Population Fragmented Nuclei (%): 21%
  Population Healthy Nuclei (%): 69%
  Population Hoechst High Intensity Objects (%): 2%
  Population Membrane Permeable-Phenotype (%): 3%
  Population Mitochondria Different-Phenotype (%): 1%
  Population Mitotic Cells (%): 16%
  Population Normal (%): 97%
  Population Pyknosed Nuclei (%): 8%
  Population Tubulin-Different-Phenotype (%): 1%
  Total Cell Count: 298
[2]
  Population Apoptotic (%): 83%
  Population Fragmented Nuclei (%): 22%
  Population Healthy Nuclei (%): 70%
  Population Hoechst High Intensity Objects (%): 1%
  Population Membrane Permeable-Phenotype (%): 4%
  Population Mitochondria Different-Phenotype (%): 4%
  Population Normal (%): 98%
  Population Pyknosed Nuclei (%): 6%
  Population Tubulin-Different-Phenotype (%): 3%
  Total Cell Count: 94
[3]
  Population Apoptotic (%): 75%
  Population Fragmented Nuclei (%): 30%
  Population Healthy Nuclei (%): 62%
  Population Hoechst High Intensity Objects (%): 2%
  Population Membrane Permeable-Phenotype (%): 4%
  Population Mitochondria Different-Phenotype (%): 1%
  Population Mitotic Cells (%): 25%
  Population Normal (%): 97%
  Population Pyknosed Nuclei (%): 6%
  Population Tubulin-Different-Phenotype (%): 2%
  Total Cell Count: 244
[4]
  Population Apoptotic (%): 68%
  Population Fragmented Nuclei (%): 12%
  Population Healthy Nuclei (%): 75%
  Population Hoechst High Intensity Objects (%): 0%
  Population Membrane Permeable-Phenotype (%): 6%
  Population Mitochondria Different-Phenotype (%): 3%
  Population Mitotic Cells (%): 31%
  Population Normal (%): 99%
  Population Pyknosed Nuclei (%): 12%
  Population Tubulin-Different-Phenotype (%): 3%
  Total Cell Count: 132
[5]
  Population Apoptotic (%): 96%
  Population Fragmented Nuclei (%): 18%
  Population Healthy Nuclei (%): 73%
  Population Hoechst High Intensity Objects (%): 1%
  Population Membrane Permeable-Phenotype (%): 6%
  Population Mitochondria Different-Phenotype (%): 3%
  Population Mitotic Cells (%): 3%
  Population Normal (%): 98%
  Population Pyknosed Nuclei (%): 7%
  Population Tubulin-Different-Phenotype (%): 4%
  Total Cell Count: 371
[6]
  Population Apoptotic (%): 100%
  Population Fragmented Nuclei (%): 19%
  Population Membrane Permeable-Phenotype (%): 7%
  Population Mitochondria Different-Phenotype (%): 2%
  Population Mitotic Cells (%): 0%
  Population Tubulin-Different-Phenotype (%): 3%
  Total Cell Count: 117
[7]
  Population Apoptotic (%): 94%
  Population Fragmented Nuclei (%): 26%
  Population Healthy Nuclei (%): 66%
  Population Hoechst High Intensity Objects (%): 1%
  Population Membrane Permeable-Phenotype (%): 6%
  Population Mitochondria Different-Phenotype (%): 2%
  Population Mitotic Cells (%): 5%
  Population Normal (%): 98%
  Population Pyknosed Nuclei (%): 6%
  Population Tubulin-Different-Phenotype (%): 3%
  Total Cell Count: 278
[8]
  Population Apoptotic (%): 72%
  Population Fragmented Nuclei (%): 18%
  Population Healthy Nuclei (%): 74%
  Population Hoechst High Intensity Objects (%): 0%
  Population Membrane Permeable-Phenotype (%): 8%
  Population Mitotic Cells (%): 27%
  Population Normal (%): 100%
  Population Pyknosed Nuclei (%): 7%
  Total Cell Count: 152
[9]
  Population Apoptotic (%): 88%
  Population Fragmented Nuclei (%): 16%
  Population Healthy Nuclei (%): 77%
  Population Hoechst High Intensity Objects (%): 1%
  Population Membrane Permeable-Phenotype (%): 4%
  Population Mitochondria Different-Phenotype (%): 3%
  Population Mitotic Cells (%): 11%
  Population Normal (%): 98%
  Population Pyknosed Nuclei (%): 6%
  Population Tubulin-Different-Phenotype (%): 3%
  Total Cell Count: 536
[10]
  Population Apoptotic (%): 90%
  Population Fragmented Nuclei (%): 22%
  Population Healthy Nuclei (%): 71%
  Population Hoechst High Intensity Objects (%): 2%
  Population Membrane Permeable-Phenotype (%): 12%
  Population Mitochondria Different-Phenotype (%): 5%
  Population Mitotic Cells (%): 10%
  Population Normal (%): 97%
  Population Tubulin-Different-Phenotype (%): 6%
  Total Cell Count: 168
[11]
  Population Apoptotic (%): 100%
  Population Fragmented Nuclei (%): 19%
  Population Healthy Nuclei (%): 74%
  Population Hoechst High Intensity Objects (%): 0%
  Population Membrane Permeable-Phenotype (%): 3%
  Population Mitochondria Different-Phenotype (%): 1%
  Population Mitotic Cells (%): 0%
  Population Normal (%): 99%
  Population Pyknosed Nuclei (%): 6%
  Population Tubulin-Different-Phenotype (%): 1%
  Total Cell Count: 392
[12]
  Population Apoptotic (%): 92%
  Population Fragmented Nuclei (%): 13%
  Population Healthy Nuclei (%): 80%
  Population Hoechst High Intensity Objects (%): 2%
  Population Membrane Permeable-Phenotype (%): 5%
  Population Mitochondria Different-Phenotype (%): 3%
  Population Mitotic Cells (%): 7%
  Population Normal (%): 97%
  Population Tubulin-Different-Phenotype (%): 3%
  Total Cell Count: 204
